Each structure is given as a SMILES string. A value given as a limit tells only on which side of the number the result lay.

In test [1] the test system is MOLT-4. In words: Selectivity index, ratio of IC50 for HTLV1-deficient human MOLT4 cells to IC50 for HTLV1-carrying S1T cells isolated from peripheral blood mononuclear cells of adult T leukemic patient. It counts as functional. The method in brief:
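SI taken as IC₅₀ in MOLT-4 over IC₅₀ in S1T cells. Both IC₅₀ values come from 4-day MTT viable-cell counts over a range of concentrations.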

Test [2] relates to MOLT-4. The test can be described thus: Antiproliferative activity against HTLV1-deficient human MOLT4 cells after 4 days by MTT assay. The format is functional, cell-based. As to conditions: MOLT-4, 96 h. The method in brief:
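Cells were cultured without or with a range of test-compound concentrations for 4 days. Viable cell number was then measured by MTT, and IC50 values were calculated from it. The same protocol was run in parallel on S1T cells, an ATL patient-derived line.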
A general note: Tetrazolium assays rely on reduction of a dye to a coloured formazan, in cell work by metabolically active cells.

A short description of test [3]: Antiproliferative activity against HTLV1-carrying human S1T cells isolated from peripheral blood mononuclear cells of adult T leukemic patient after 4 days by MTT assay. It counts as functional. To be noted: 96 h. The method in brief:
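Cells grown 4 days without or with a range of compound concentrations; viable cell number read by MTT; IC₅₀ calculated from the resulting data.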

Test [4] is described as follows: Cell cycle arrest in HTLV1-carrying human S1T cells isolated from peripheral blood mononuclear cells of adult T leukemic patient assessed as accumulation at G0/G1 phase at 20 uM after 24 hrs using propidium iodide/RNA staining buffer by FACS analysis. It counts as functional. The method in brief: (§1)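 Cells seeded at 1 × 10⁶/ml with or without 20 µM compound for 24 h. Then PBS wash, fixing in 1% paraformaldehyde, permeabilising in 70% ethanol and 15 min propidium iodide/RNA staining. Phase populations given as % of cells.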

A short description of test [5]: Induction of apoptosis in HTLV1-carrying human S1T cells isolated from peripheral blood mononuclear cells of adult T leukemic patient at 20 uM after 48 hrs using fluorescein isothiocyanate-conjugated annexin V staining by FACS analysis relative to control. It counts as functional. Put shortly:
(§2)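 Cells seeded at 1 × 10⁶/ml and held with or without 20 µM compound for 24 or 48 h. Apoptotic cells given as %; relative values are the ratio of treated to untreated apoptosis %.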

Test [6] can be described thus: Cell cycle arrest in HTLV1-carrying human S1T cells isolated from peripheral blood mononuclear cells of adult T leukemic patient assessed as accumulation at G2/M phase at 20 uM after 24 hrs using propidium iodide/RNA staining buffer by FACS analysis. It counts as functional. Put shortly:
as §1
For orientation: Flow cytometry measures light scatter and fluorescence of single cells or particles in a stream.

In test [7] the test system is MOLT-4. In words: Cell cycle arrest in HTLV1-deficient human MOLT4 cells assessed as accumulation at G0/G1 phase at 20 uM after 24 hrs using propidium iodide/RNA staining buffer by FACS analysis. It counts as functional. The method in brief:
as §1

For test [8], the system named is MOLT-4. In words: Induction of apoptosis in HTLV1-deficient human MOLT4 cells at 20 uM after 48 hrs using fluorescein isothiocyanate-conjugated annexin V staining by FACS analysis. It counts as functional. The method in brief:
as §2

For test [9], the system named is MOLT-4. The test can be described thus: Induction of apoptosis in HTLV1-deficient human MOLT4 cells at 20 uM after 24 hrs using fluorescein isothiocyanate-conjugated annexin V staining by FACS analysis. It counts as functional. Put shortly:
as §2

Test [10] has as its system MOLT-4. In words: Cell cycle arrest in HTLV1-deficient human MOLT4 cells assessed as accumulation at G2/M phase at 20 uM after 24 hrs using propidium iodide/RNA staining buffer by FACS analysis. It counts as functional. The method in brief: as §1
A short description of test [11]: Induction of apoptosis in HTLV1-carrying human S1T cells isolated from peripheral blood mononuclear cells of adult T leukemic patient at 20 uM after 48 hrs using fluorescein isothiocyanate-conjugated annexin V staining by FACS analysis. It counts as functional. Put shortly:
as §2

A short description of test [12]: Induction of apoptosis in HTLV1-carrying human S1T cells isolated from peripheral blood mononuclear cells of adult T leukemic patient at 20 uM after 24 hrs using fluorescein isothiocyanate-conjugated annexin V staining by FACS analysis. The format is functional. Put shortly: as §2
Test [13] is described as follows: Induction of apoptosis in HTLV1-carrying human S1T cells isolated from peripheral blood mononuclear cells of adult T leukemic patient at 20 uM after 24 hrs using fluorescein isothiocyanate-conjugated annexin V staining by FACS analysis relative to control. It counts as functional. The method in brief: as §2
The subject of test [14] is MOLT-4. In words: Cell cycle arrest in HTLV1-deficient human MOLT4 cells assessed as accumulation at S phase at 20 uM after 24 hrs using propidium iodide/RNA staining buffer by FACS analysis. It counts as functional. Put shortly:
as §1

A short description of test [15]: Cell cycle arrest in HTLV1-carrying human S1T cells isolated from peripheral blood mononuclear cells of adult T leukemic patient assessed as accumulation at S phase at 20 uM after 24 hrs using propidium iodide/RNA staining buffer by FACS analysis. The format is functional. Put shortly: as §1
A further test relates to HL-60. The test can be described thus: Antiproliferative activity against human HL60 cells. The format is functional, cell-based.
In the next test the test system is Jurkat. In words: Antiproliferative activity against human Jurkat cells. The format is functional, cell-based.
For test [16], the system named is MOLT-4. The test can be described thus: Antiproliferative activity against human MOLT4 cells. The format is functional, cell-based.
The subject of a further test is U-937. In words: Antiproliferative activity against human U937 cells. It counts as functional, cell-based.

With `CON(C)C(=O)c1ccc2c(c1)C(C)(C)CCC2(C)C`, in the test with MOLT-4 [1], the “Ratio IC50” value amounted to 0.8. Also, the IC50 (in general, the concentration at which inhibition is half-maximal) turned out to be 9.9 µM with MOLT-4 [2] and 12.6 µM in test [3].
The corresponding values for `CC(=O)c1ccc2c(c1)C(C)(C)CCC2(C)C` are 9.6, 66 µM and 6.9 µM.
In the case of `CC1(C)CCC(C)(C)c2cc(C(=O)c3ccccc3)ccc21`, the “Ratio IC50” value with MOLT-4 [1] is given as 1.7. The concentration for half-maximal inhibition (IC50) with MOLT-4 [2] came to 11.8 µM; in test [3], 7 µM.
In the case of `CC(C)(C)C(=O)c1cc2c(cc1O)C(C)(C)CCC2(C)C`, the “Ratio IC50” value in the test on MOLT-4 [1] turned out to be 1. Moreover, the half-inhibitory concentration (IC50) was 43.2 µM in the test with MOLT-4 [2] and 41.5 µM in test [3].
`CC(=O)c1cc(C)cc(C)c1`: the IC50 (in the test with MOLT-4 [2]; in test [3]) was more than 100 µM throughout.
With `CC1(C)CCC(C)(C)c2cc(C(=O)O)c(O)cc21`, the “Ratio IC50” value in the test with MOLT-4 [1] was found to be 1.5. Besides, the figures for the 50% inhibitory concentration (IC50) (in the test on MOLT-4 [2]; in test [3]) were 44.4 µM and 29.7 µM, respectively.
With `CC(=O)c1ccc(C)c(C)c1`, the IC50 (in the test with MOLT-4 [2]; in test [3]) was more than 100 µM in each case.
For `CC(C)C(=O)c1cc2c(cc1O)C(C)(C)CCC2(C)C`, the “Ratio IC50” value in the test on MOLT-4 [1] amounted to 5.3. The IC50 came to 31.9 µM with MOLT-4 [2] and 6 µM in test [3].
Consider `CC(=O)c1ccc(C)cc1C`, for which the IC50 (with MOLT-4 [2]; in test [3]) was more than 100 µM throughout.
With `CC(=O)c1cc2c(cc1O)C(C)(C)CCC2(C)C`, the Activity was determined as 37% in test [4]; 2.1% in test [5]; 23% in test [6]; 42.14% in the test with MOLT-4 [7]; 4% in the test with MOLT-4 [8]; 7% with MOLT-4 [9]. In addition, the Activity with MOLT-4 [10] was 11.1%; in test [11], 10.1%; in test [12], 10.1%; in test [13] it was 1.3%; in the test with MOLT-4 [14], 46.76%; in test [15], 40%. Further, in the test with MOLT-4 [1], the “Ratio IC50” value is on record as 12.4. In addition, the 50% inhibitory concentration (IC50) with MOLT-4 [2] was determined as 82.9 µM; in test [3] it was 6.7 µM.
Take `CC1(C)CCC(C)(C)c2cc(C=O)ccc21`: the “Ratio IC50” value in the test with MOLT-4 [1] stood at 0.75. Besides, the concentration for half-maximal inhibition (IC50) in the test on MOLT-4 [2] amounted to 24.8 µM; in test [3] it was 33 µM.
In the same order, the values of `CC(O)c1ccc2c(c1)C(C)(C)CCC2(C)C` (racemic) are 0.87, 34.4 µM and 39.3 µM.
In the same order, the values of `CCC(=O)c1ccc2c(c1)C(C)(C)CCC2(C)C` are 4.6, 21.5 µM and 4.7 µM.
`CC1(C)CCC(C)(C)c2cc(C(=O)O)ccc21`: the figures for the IC50 (in the test with MOLT-4 [2]; in [3]) were 61.1 µM and more than 100 µM, respectively.
With `COc1cc2c(cc1C(C)=O)C(C)(C)CCC2(C)C`, the “Ratio IC50” value in the test with MOLT-4 [1] came to 1.7. The 50% inhibitory concentration (IC50) with MOLT-4 [2] is 11.9 µM; in test [3] it was 7 µM.
The corresponding values for `CC(=S)c1cc2c(cc1O)C(C)(C)CCC2(C)C` are 5.3, 36.4 µM and 6.9 µM.
For `CCC(=O)c1cc2c(cc1O)C(C)(C)CCC2(C)C`, the “Ratio IC50” value in the test on MOLT-4 [1] is 6.9. For the same compound, the results for the IC50 (in the test with MOLT-4 [2]; in test [3]) were 32.3 µM and 4.7 µM, respectively.
In the same order, the values of `CC1(C)CCC(C)(C)c2cc(C(=O)c3ccccc3)c(O)cc21` are 1.9, 28.3 µM and 15.2 µM.
As for `CC1(C)CCC(C)(C)c2ccccc21`, the IC50 (in the test with MOLT-4 [2]; in test [3]) was more than 100 µM throughout.
Regarding `CC1(C)CCC(C)(C)c2cc(C(N)=O)ccc21`, the “Ratio IC50” value in the test on MOLT-4 [1] turned out to be 1.1. The IC50 with MOLT-4 [2] was determined as 39.4 µM; in [3], 37 µM.
Turning to `CC1(C)CCC(C)(C)c2cc(NC(=O)c3ccc(C(=O)O)cc3)ccc21` [TAMIBAROTENE], the half-inhibitory concentration (IC50) was found to be 6 µM in the test with HL-60, 17.3 µM in the test with Jurkat, 19.5 µM in the test with MOLT-4 [16] and 20.2 µM in the test with U-937.
Take `CC(C)C(=O)c1ccc2c(c1)C(C)(C)CCC2(C)C`: the “Ratio IC50” value in the test with MOLT-4 [1] is 9.1. Further, the IC50 is 34.6 µM with MOLT-4 [2] and 3.8 µM in [3].

For the origin of these results see ChEMBL document CHEMBL1152930, “Discovery of tetrahydrotetramethylnaphthalene analogs as adult T-cell leukemia cell-selective proliferation inhibitors in a small chemical library constructed based on multi-template hypothesis” (Bioorg Med Chem, 2009).
